Compound activity (PubChem BioAssay)
This is one part of a sample in which hits are shown more often than they occur.
A1 apoptosis 2 – A1 inhibitors via caspase activation, primary screen, cell-based, luminescence, HTS, two replicates; MEF A1-2A-BIM cells, caspase-Glo luminescence, 3 h; percent of clofoctol response, DMSO zero; caspase activation, % (no concentration beside the values); 24,000 tested, under 10 active; AID 2465, 2010; in the data active means caspase activation above about 5.9%
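Test system – A1-2A-BIM-expressing MEF cells · Input – 2500 cells/well · Medium – RPMI-1640 growth medium with 10% FBS · Compound dosing – 50 nL pinned compound · Timing – 3 h compound exposure at 37 °C · Technique – Caspase-Glo luminescence (DEVD substrate) · Evaluation – Caspase-3/7 activity from luminescence increase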
T cruzi intra – inhibitors of intracellular Trypanosoma cruzi, primary screen, cell-based, plate reader, single point, set 2; AID 651903, 2012; intracellular Trypanosoma cruzi in host cells; activity score (inhibition), % at 5.01 µM; 22,000 compounds, 4.9% hits; in the data active means activity score above about 55%;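 further: parasites and compound incubated about four days before reading; 0% = median of neutral control wells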
INS-1E rescue – protection of INS-1E cells from cytokine death, primary screen, ATP luminescence, single point | 20,000 compounds, 0.1% hits | INS-1E cytokine-induced death, 48 h; normalised: neutral wells 0, positive control 100 | AID 488910, 2010 | protection from cytokine-induced ATP loss, % at 10 µM;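 active means mean replicate protection from cytokine-induced ATP loss at least 50% and at least 75% of replicates each reaching 50%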
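assay system = INS-1E rat insulinoma cells | amount = 8000 cells per well | medium = phenol-red-free RPMI with 5% fetal bovine serum | doses = one compound concentration, pin transfer | timing = 48 h cytokine plus compound treatment, 10 min reagent incubation | also added = IL-1β, TNF-α and IFN-γ cytokine mix | signal = CellTiter-Glo luminescence measuring cellular ATP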
* = called active by the depositor; / = no result given.

SMILES	A1 apoptosis 2	T cruzi intra	INS-1E rescue
CC(C)NC(=O)N(C)C[C@H]1Oc2ccc(NC(=O)C3CCCCC3)cc2CC(=O)N([C@@H](C)CO)C[C@H]1C	/	-24	10
Cc1cc(C(=O)Nc2cccc3c2O[C@H](CN(C)Cc2ccc(C(F)(F)F)cc2)[C@@H](C)CN([C@H](C)CO)C3=O)n(C)n1	1	69*	-18
C[C@@H]1CN([C@@H](C)CO)C(=O)Cc2cc(NC(=O)Nc3ccc(C(F)(F)F)cc3)ccc2O[C@H]1CN(C)Cc1ccccc1	0	/	/
C[C@@H]1CCCCO[C@@H](CN(C)CC2CCCCC2)[C@@H](C)CN([C@H](C)CO)C(=O)c2cc(NC(=O)Nc3ccc(F)cc3)ccc2O1	/	71*	-15
C[C@H](CO)N1C[C@H](C)[C@H](CN(C)Cc2ccc(C(=O)O)cc2)Oc2c(NC(=O)c3cnccn3)cccc2C1=O	0	-5	3
Cc1ccc(S(=O)(=O)Nc2ccc3c(c2)C(=O)N([C@@H](C)CO)C[C@H](C)[C@@H](CN(C)S(=O)(=O)c2ccc(Cl)cc2)OCCCC[C@@H](C)O3)cc1	-2	/	/
Cc1ccc(S(=O)(=O)Nc2ccc3c(c2)CC(=O)N([C@H](C)CO)C[C@H](C)[C@@H](CN(C)Cc2ccc(Oc4ccccc4)cc2)O3)cc1	-2	/	/
COc1ccc(CN(C)C[C@@H]2Oc3c(NC(=O)Nc4ccc(C(F)(F)F)cc4)cccc3C(=O)N([C@H](C)CO)C[C@H]2C)cc1	0	79*	-77
O=C(CCCCC(=O)N/N=C/c1ccc(O)cc1Br)NO	-1	/	/
O=C(NO)c1cccc(C(=O)N/N=C/c2ccc3c(c2)CCO3)c1	-1	-7	-11
CC(C)(C)OC(=O)NC/C=N/NC(=O)CCCCC(=O)NO	1	-12	-1
C[C@@H]1CN([C@@H](C)CO)C(=O)Cc2cc(NS(=O)(=O)c3ccc(F)cc3)ccc2O[C@@H]1CN(C)Cc1ccc(-c2ccccc2)cc1	-1	63*	-22
C[C@@H]1CN([C@H](C)CO)C(=O)Cc2cc(NS(=O)(=O)c3ccc(Cl)cc3)ccc2O[C@H]1CN(C)Cc1ccc(C(=O)Nc2ccccc2N)cc1	/	69*	5
C[C@@H]1CN([C@@H](C)CO)C(=O)c2cccc(NC(=O)c3ccncc3)c2O[C@H]1CN(C)Cc1ccc2c(c1)OCO2	0	59*	4
NCCCCCCNC(=O)[C@@H]1C[C@@H]2C(=O)NCC(=O)N2[C@@H]1c1cccc(OCCO)c1	-1	/	/
C[C@@H]1CCCCO[C@@H](CN(C)C(=O)Nc2ccc(C(F)(F)F)cc2)[C@@H](C)CN([C@H](C)CO)C(=O)c2cc(NS(=O)(=O)c3ccc(F)cc3)ccc2O1	0	71*	-13
C[C@H](CO)N1C[C@H](C)[C@H](CN(C)Cc2ccc(-c3ccccc3)cc2)Oc2c(NS(=O)(=O)c3ccc(F)cc3)cccc2C1=O	0	58*	-33
O=C(O)CCCCCC(=O)N/N=C/c1ccc(N(c2ccccc2)c2ccccc2)cc1	1	/	/
C[C@H](CO)N1C[C@H](C)[C@@H](CN(C)S(=O)(=O)c2ccc(F)cc2)Oc2ccc(NS(=O)(=O)c3ccc(F)cc3)cc2C1=O	/	-3	/
C[C@H]1CN([C@@H](C)CO)C(=O)Cc2cc(NC(=O)Nc3ccc(C(F)(F)F)cc3)ccc2O[C@@H]1CN(C)S(=O)(=O)c1ccccc1	0	-5	8
C=CCNC(=O)[C@H]1[C@@H]2C(=O)O[C@@H](c3ccccc3)[C@@H](c3ccccc3)N2[C@@H](c2ccccc2OCCO)[C@]12C(=O)Nc1ccc(C#CC3=CCCCC3)cc12	-1	/	/
COc1cc(O)cc(OC)c1/C=N/NC(=O)CCCCCCC(=O)Nc1ccccc1O	-2	-14	-2
COc1ccc(/C=N\NC(=O)c2ccccc2O)c(O)c1	/	50	-126
COC(=O)CCCCCCC(=O)N/N=C/c1ccc2c(c1)Cc1ccccc1-2	0	26	-2
C[C@@H]1CN([C@@H](C)CO)C(=O)c2cc(NC(=O)Nc3ccc(C(F)(F)F)cc3)ccc2O[C@@H]1CN(C)Cc1ccc(C(F)(F)F)cc1	0	52	-62
SMILES	A1 apoptosis 2	T cruzi intra	INS-1E rescue
C[C@H](CO)N1C[C@H](C)[C@@H](CN(C)Cc2ccc3c(c2)OCO3)Oc2c(NC(=O)Nc3ccc(F)cc3)cccc2C1=O	0	60*	-8
C[C@@H]1CN([C@H](C)CO)C(=O)Cc2cc(NS(=O)(=O)c3ccccc3)ccc2O[C@@H]1CN(C)Cc1ccc(-c2ccccc2)cc1	2	71*	-26
Cc1cccc(CN(C)C[C@@H]2Oc3ncc(-c4cccc(C(F)(F)F)c4)cc3C(=O)N([C@H](C)CO)C[C@@H]2C)c1	/	63*	/
COc1ccc(S(=O)(=O)Nc2ccc3c(c2)CC(=O)N([C@@H](C)CO)C[C@@H](C)[C@@H](CN(C)S(=O)(=O)c2ccc(F)cc2)O3)cc1	/	63*	-8
C[C@@H]1CN([C@H](C)CO)C(=O)c2cc(NC(=O)Nc3ccc(C(F)(F)F)cc3)ccc2O[C@H]1CN(C)Cc1ccc(C(=O)Nc2ccccc2N)cc1	0	57*	-13
CCOc1ncnc2ccc(Br)cc12	1	/	/
C[C@@H]1CN([C@H](C)CO)C(=O)c2cccc(NC(=O)c3nc4ccccc4s3)c2O[C@@H]1CN(C)Cc1ccc(Cl)c(Cl)c1	/	8	-28
C[C@H](CO)N1C[C@H](C)[C@H](CN(C)CC2CC2)Oc2ccc(NC(=O)Nc3cccc4ccccc34)cc2CC1=O	1	/	/
C[C@@H]1CN([C@H](C)CO)C(=O)Cc2cc(NC(=O)Nc3ccc(C(F)(F)F)cc3)ccc2O[C@H]1CN(C)Cc1ccccc1	/	73*	-8
O=C(O)CCCCCC(=O)N/N=C/c1ccc(F)cc1	0	-18	1
Cc1ccc(S(=O)(=O)Nc2ccc3c(c2)C(=O)N([C@H](C)CO)C[C@@H](C)[C@@H](CN(C)Cc2ccc4c(c2)OCO4)O3)cc1	-1	8	-4
C[C@H]1CCCCO[C@@H](CN(C)CC2CCCCC2)[C@@H](C)CN([C@@H](C)CO)C(=O)c2cc(NC(=O)Nc3ccc(C(F)(F)F)cc3)ccc2O1	2	/	/
O=C(NO)c1cccc(C(=O)N/N=C/c2cccc(O)c2)c1	-2	-18	7
C[C@@H]1CN([C@@H](C)CO)C(=O)c2cc(NC(=O)Cc3ccccc3)ccc2O[C@@H](C)CCCCO[C@H]1CN(C)C(=O)Nc1ccccc1	-1	/	/
Cc1ccc(S(=O)(=O)Nc2ccc3c(c2)C(=O)N([C@@H](C)CO)C[C@H](C)[C@H](CN(C)C(=O)Nc2ccc(C(F)(F)F)cc2)OCCCC[C@H](C)O3)cc1	-1	/	/
Cc1noc(C)c1NC(=O)N(C)C[C@@H]1Oc2ccc(NC(=O)CCCCCC(=O)Nc3ccccc3N)cc2C(=O)N([C@H](C)CO)C[C@H]1C	-2	-20	3
C[C@H](CO)N1C[C@H](C)[C@H](CN(C)S(=O)(=O)c2ccc(Cl)cc2)Oc2ccc(NS(=O)(=O)c3ccc(F)cc3)cc2C1=O	1	63*	-16
CN(C)CCCOc1ccc(/C=N/NC(=O)c2ccc(C(=O)NO)cc2)cc1	0	/	/
C[C@@H]1CCCCO[C@@H](CN(C)Cc2ccc(C(F)(F)F)cc2)[C@@H](C)CN([C@H](C)CO)C(=O)c2cc(NS(=O)(=O)c3cccs3)ccc2O1	/	64*	-74
COc1ccc(CN(C)C[C@H]2Oc3ccc(NS(=O)(=O)c4ccc(C)cc4)cc3CC(=O)N([C@@H](C)CO)C[C@@H]2C)cc1	1	56*	1
C[C@@H]1CN([C@H](C)CO)C(=O)c2cc(NS(=O)(=O)c3ccc(F)cc3)ccc2O[C@H]1CN(C)Cc1ccc(Cl)c(Cl)c1	/	7	-11
C#CCNC(=O)C1=C[C@H](c2ccc(C#C)cc2)[C@@H](CCCO)[C@H](OCC)O1	-1	/	/
O=C(CCCCCC(=O)NN=C1CCCCCCC1)NO	0	/	/
